Hits are enriched below; roughly 3% of the tested compounds scored in any of these assays.
NPY-Y2 PAM-ag – potentiates or activates human NPY-Y2 receptor; P49146; cells expressing NPY-Y2, potentiator/agonist read-out; activation, % at 3.6 µM; 220,000 tested, 0.45% active; in the data active means activation above about 27%;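 further: cells stimulated with NPY near EC25 plus isoproterenol at EC100; 0% = vehicle plus submaximal agonist and 100% = vehicle plus saturating agonist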
Target sequence (P49146 whole entry, looked up): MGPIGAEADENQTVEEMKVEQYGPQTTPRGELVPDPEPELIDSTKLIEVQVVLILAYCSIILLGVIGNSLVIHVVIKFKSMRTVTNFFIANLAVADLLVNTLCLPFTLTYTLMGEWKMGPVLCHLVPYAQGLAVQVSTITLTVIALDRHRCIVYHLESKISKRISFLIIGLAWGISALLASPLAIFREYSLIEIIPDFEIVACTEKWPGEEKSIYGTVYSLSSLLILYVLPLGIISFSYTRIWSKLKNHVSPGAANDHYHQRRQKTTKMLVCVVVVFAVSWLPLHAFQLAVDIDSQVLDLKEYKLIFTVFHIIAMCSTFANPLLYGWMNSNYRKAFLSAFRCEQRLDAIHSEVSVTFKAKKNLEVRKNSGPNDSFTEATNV
NPY-Y1 PAM-ag – potentiators or agonists of human neuropeptide Y receptor Y1; P25929; NPY-Y1 expressing cells, potentiator/agonist activation; activation, % at 3.6 µM; 220,000 tested, 0.37% active; AID 1304; in the data active means activation above about 33%, passing the limit was not always enough;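 further: cells stimulated with NPY at EC10 then isoproterenol at EC100; 0% = low agonist plus stimulus and 100% = saturating agonist plus stimulus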
Target sequence (P25929 whole entry, looked up): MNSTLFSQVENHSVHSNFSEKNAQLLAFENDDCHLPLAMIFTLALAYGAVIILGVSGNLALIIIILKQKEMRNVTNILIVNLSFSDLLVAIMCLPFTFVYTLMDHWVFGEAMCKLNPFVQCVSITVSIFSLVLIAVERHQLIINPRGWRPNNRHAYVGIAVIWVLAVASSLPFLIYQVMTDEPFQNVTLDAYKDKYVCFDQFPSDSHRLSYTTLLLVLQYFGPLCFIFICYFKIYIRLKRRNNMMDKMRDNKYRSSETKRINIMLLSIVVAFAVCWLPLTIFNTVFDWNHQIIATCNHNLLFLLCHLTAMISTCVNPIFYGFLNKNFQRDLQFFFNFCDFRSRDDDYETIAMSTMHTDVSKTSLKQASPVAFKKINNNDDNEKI
NPY Y2 blocker – antagonists of human neuropeptide Y receptor Y2 | P49146 | NPY-Y2 expressing cells, antagonist mode | inhibition, % at 2.7 µM | 140,000 tested, 0.99% active; in the data active means inhibition above about 17%;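 further: 0% = vehicle with agonist challenge and 100% = reference antagonist with challenge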
Hsp70 activator – switches on Hsp70 transcription. HeLa Hsp70 promoter luciferase reporter, luminescence; scaled: vehicle 0, proteasome-inhibitor control 100%. AID 1203. 200,000 tested, 0.04% active. activation, % at 10 µM;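 active means activation above the mean across all tested compounds plus 3 SD, cutoff set per campaign, cut at about 5.5% in these data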;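 further: 100% = MG132 at 30 µM as the positive control and 0% = DMSO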
Wee1 stabilizer – human Wee1 degradation inhibition, primary screen. 220,000 tested, 1.2% active. HeLa Luc-Wee1K328M stability, luciferase luminescence; 100% = proteasome inhibitor MG132 effect. AID 1321. P30291. reporter increase, % at 5 µM;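 active means activation above the mean of all tested compounds plus 3 SD, set per screening run, cut at about 8.8% in these data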;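 further: cells exposed to compound for 20 h before luminescence read; 0% = DMSO alone and 100% = MG132 at 30 µM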
NPY Y1 blocker – antagonists of human neuropeptide Y receptor Y1. HEK293-CNG Y1 cells, membrane potential fluorescence; NPY at EC95, then isoproterenol. inhibition, % at 3.6 µM. 200,000 tested, 1% active;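 active means inhibition above the campaign mean inhibition of all tested compounds plus 3 SD, cut at about 20% in these data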;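 further: 0% = DMSO wells given NPY plus isoproterenol and 100% = isoproterenol alone without NPY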
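Material: HEK293 cells with Y1 receptor plus CNG channel; times: compound incubation 1 h at room temperature, readout 45 min post-stimulation; signal: fluorescence, membrane potential probe; read-out basis: fluorescence ratio normalized to % inhibition between controls; benchmarks: full-block control isoproterenol-only wells, zero-block control NPY plus isoproterenol wells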
NPY-Y1 antag ct – antagonizes human NPY-Y1, counter-screen to NPY-Y2 antagonists | inhibition, % at 3.6 µM | cell-based NPY-Y1 antagonism counterscreen | AID 1256 | shares compounds with NPY Y2 blocker | 710 tested, 19% active; in the data active means inhibition above about 20%;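 further: cells challenged with NPY then isoproterenol with cAMP sensed through a CNG channel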
NPY-Y2 ant conf – human NPY-Y2 antagonism, confirmation | AID 1257 | shares compounds with NPY Y2 blocker | inhibition, % at 2.8 µM | 710 tested, 32% active | HEK293 NPY-Y2 CNG channel, membrane potential fluorescence;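 active means mean inhibition of triplicate wells above the hit cutoff set in the primary screen, cut at about 17% in these data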;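 further: 0% = DMSO with NPY challenge and 100% = BIIE0246 high control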
Numbers without * were called inactive; · = not tested or not shown; + = active, no number; ! = repeats disagree.

SMILES	NPY-Y2 PAM-ag	NPY-Y1 PAM-ag	NPY Y2 blocker	Hsp70 activator	Wee1 stabilizer	NPY Y1 blocker	NPY-Y1 antag ct	NPY-Y2 ant conf
Cc1ccc(C(C(=O)NCc2ccco2)N(CCc2ccccc2)C(=O)Cn2nnc3ccccc32)o1 (stereo not given)	-0.3	1.6	31.7*	-0.3	-2.2	18.7	20.2*	11.1
O=C(COc1ccc(Cl)cc1Cl)N/N=C/CCc1ccccc1	-26.1	11.4	20.6*	-0.1	1.0	1.4	2.8	7.7
N#Cc1nc(-c2cccs2)oc1N1CCN(c2ccccc2)CC1	-6.9	-48.8	18.0*	-0.4	0.0	12.2	7.3	12.0
O=C(NC1CCCCC1)C(c1ccccc1)N(Cc1ccc2c(c1)OCO2)C(=O)c1cnsn1 (stereo not given)	-10.9	-43.0	25.5*	-0.3	-1.5	12.4	15.7	12.4
Cc1ccc2c(c1)-c1c(ssc1=S)C(C)(C)N2C(=O)CSC1=NCCS1	23.6	13.7	-5.6	-0.1	-2.6	-7.0	·	·
Cc1ccc(C(C(=O)NC2CCCCC2)N(Cc2ccco2)C(=O)Cc2c[nH]c3ccccc23)o1 (stereo not given)	-5.3	-4.6	18.8*	-0.1	-1.4	13.8	13.4	10.8
O=C(NC(=S)Nc1cccc(O)c1)c1ccco1	6.6	5.8	·	·	0.2	·	·	·
COC(=O)c1ccc(C2C(Oc3ccccc3)C(=O)N2CCc2ccc(F)cc2)cc1 (stereo not given)	-20.0	21.2	24.1*	0.0	-2.7	19.2	29.6*	13.6
O=C(Nc1ccc(S(=O)(=O)Nc2ncccn2)cc1)c1ccc(N2CCCC2=O)cc1	-4.5	8.0	·	·	2.6	·	·	·
CCNC(=S)NNC(=O)CC(C)C	10.6	19.1	·	-0.3	2.8	-2.9	·	·
Cc1ccn(CCSCC(=O)O)n1	-7.6	-1.8	2.4	-0.3	-3.0	3.9	·	·
Cc1ccc2nc(-c3ccc(NC(=O)CSc4nccc(=O)[nH]4)cc3)sc2c1	2.0	12.8	·	0.1	3.1	-6.1	·	·
N#Cc1ccc(-c2cccnc2)nc1SCc1ccc(Cl)c(Cl)c1	10.5	2.5	27.2*	0.1	-3.5	3.6	19.5	21.3*
CC(C)c1cc(C(F)(F)F)n2nc(C(=O)Nc3ccc4c(c3)OCO4)cc2n1	-12.1	8.2	2.7	-0.1	-0.4	-7.2	·	·
COC(=O)c1ccc(COC(=O)c2ccc(N(C)C)cc2)cc1	-4.9	-46.3	20.4*	0.0	4.7	7.9	4.0	10.0
Cc1ccc(CN(Cc2ccco2)S(=O)(=O)c2ccc(S(=O)(=O)NCC3CCCO3)cc2)cc1 (stereo not given)	-12.4	-6.9	2.7	-0.5	1.1	2.3	·	·
CC12CCC(C/C1=N\N=C1\NC(=O)/C(=C\c3ccc(Cl)cc3)S1)C2(C)C (stereo not given)	6.3	-0.4	37.4*	-0.1	0.8	3.7	44.3*	54.6*
Clc1ccc(CSc2nnc(-c3ccc4c(c3)OCO4)o2)cc1	3.2	-20.6	22.4*	-0.5	-2.5	8.9	26.9*	29.7*
COc1ccc(-c2cc(C(=O)Nc3ccc(Cl)cc3Cl)c3ccccc3n2)cc1OC	-15.9	-28.9	123.9*	-0.3	-1.4	6.2	132.7*	+
O=C(NC1CCCCCC1)c1c2c(nc3ccccc13)CCN(Cc1ccccc1)C2	-5.6	5.8	55.8*	-0.4	0.3	10.0	81.1*	67.0*
CO/N=C(\c1nonc1N)N1CCN(c2ccc([N+](=O)[O-])cc2Cl)CC1	9.7	-11.2	1.5	-0.2	4.8	14.1	·	·
Nc1nc(CN2CCC(Cc3ccccc3)CC2)nc(Nc2ccccc2)n1	-7.3	-46.0	19.0*	-0.2	-0.3	12.9	16.0	14.6
Cc1ccc(N(CC(=O)Nc2ccccc2-c2ccccc2)S(=O)(=O)c2ccccc2)cc1	-34.0	-41.1	5.7	-0.1	7.8	10.9	·	·
Cc1ccc(CN(C(=O)Cn2nnc3ccccc32)C(C(=O)NCc2ccco2)c2ccc(C)o2)cc1 (stereo not given)	-6.0	-3.1	2.1	0.2	2.8	1.1	·	·
COc1cccc(CNc2nc3ccccc3n2CCN2CCCCC2)c1	-15.9	-27.4	18.9*	0.4	-2.3	14.4	12.7	15.8
SMILES	NPY-Y2 PAM-ag	NPY-Y1 PAM-ag	NPY Y2 blocker	Hsp70 activator	Wee1 stabilizer	NPY Y1 blocker	NPY-Y1 antag ct	NPY-Y2 ant conf
COc1ccc(C(=O)Nc2cnn(Cc3c(F)cccc3Cl)c2)cc1OC	2.0	16.7	·	·	2.0	·	·	·
Cc1ccc(S(=O)(=O)N(C)CCCC(=O)Nc2ccc(C)cc2C)cc1	-0.6	-15.8	2.9	-0.2	-2.2	2.2	·	·
N#C/C(C(=O)NCc1ccccc1)=C1/SC(Cc2ccc(Cl)cc2)C(=O)N1c1ccccc1 (stereo not given)	-12.8	10.3	4.9	-0.6	-1.7	-4.7	·	·
Cc1ccc(NC(=S)NCc2ccc3c(c2)OCO3)cc1C	-24.6	-13.6	17.8*	0.0	0.1	12.4	15.3	18.3*
Cn1c(=O)c2c(nc(Sc3ncnn3CC(=O)N3CCOCC3)n2C)n(C)c1=O	-26.1	16.2	·	·	0.4	·	·	·
Cc1ccccc1OCC(O)Cn1c(=N)n(CCN2CCOCC2)c2ccccc21 (stereo not given)	-1.9	-16.1	28.4*	-0.1	-2.5	30.0*!	10.3	6.7
O=C1CCc2cc(S(=O)(=O)N3CCCC3C(=O)N3CCN(c4ccccc4)CC3)ccc2N1 (stereo not given)	6.0	-14.0	2.5	-0.4	-2.3	0.0	·	·
CCCC[C@@H]1C[C@H]1[C@@H](NC(=O)c1cccs1)c1ccc(Cl)cc1	0.7	-46.2	18.0*	-0.2	-1.9	2.4	12.6	16.7
Cc1cc(C)cc(C(=O)NN2CCN(C)CC2)c1	-19.4	-1.3	·	0.2	-2.7	2.2	·	·
CC(=O)O/N=C(\N)Cc1ccc(-c2csnn2)cc1	1.5	-0.6	·	·	2.0	·	·	·
CCc1nnc(NS(=O)(=O)c2ccc(NS(=O)(=O)c3ccc(NC(C)=O)cc3)cc2)s1	-1.3	-2.1	2.3	-0.2	1.3	2.3	·	·
COc1ccc(Cl)cc1S(=O)(=O)Nc1ccncc1	-10.5	13.8	·	0.1	-2.6	4.4	·	·
O=C(CNC(=O)c1ccc(-c2ccccc2)cc1)Nc1ccc(S(=O)(=O)Nc2ncccn2)cc1	3.0	-13.7	·	·	-1.3	·	·	·
COc1cccc(-c2cc(C(=O)Nc3ccc([N+](=O)[O-])cn3)c3ccccc3n2)c1	-4.6	-24.6	26.0*	-0.1	-2.1	3.1	36.9*	52.2*
CCc1cc(C(=O)Nc2cc(S(=O)(=O)N(C)C)ccc2C)sc1C	-7.7	-12.5	·	-0.2	-1.8	1.2	·	·
CN(C)c1c(F)cc(-c2nn[nH]n2)cc1F	-3.5	-19.1	·	·	-1.7	·	·	·
NS(=O)(=O)c1ccc(NC(=O)c2ccccc2C(=O)N2CCCCC2)cc1	6.4	3.8	1.0	-0.4	-0.2	-3.6	·	·
O=C(CSc1nnc(-c2ccc(Cl)cc2)n1Cc1ccco1)Nc1ccc2c(c1)OCCO2	-4.8	-16.1	3.6	0.0	1.6	6.6	·	·
C/C(=C\C(=O)c1ccc(Br)cc1)NCc1ccc(C)cc1	-4.0	3.4	20.8*	-0.4	-1.3	11.2	8.3	10.1

Screening results as filed in PubChem.
